Series [1] deals with T1, 17-beta-hydroxysteroid dehydrogenase type 3 (Homo sapiens) (UniProt P37058).
T1 sequence (whole entry): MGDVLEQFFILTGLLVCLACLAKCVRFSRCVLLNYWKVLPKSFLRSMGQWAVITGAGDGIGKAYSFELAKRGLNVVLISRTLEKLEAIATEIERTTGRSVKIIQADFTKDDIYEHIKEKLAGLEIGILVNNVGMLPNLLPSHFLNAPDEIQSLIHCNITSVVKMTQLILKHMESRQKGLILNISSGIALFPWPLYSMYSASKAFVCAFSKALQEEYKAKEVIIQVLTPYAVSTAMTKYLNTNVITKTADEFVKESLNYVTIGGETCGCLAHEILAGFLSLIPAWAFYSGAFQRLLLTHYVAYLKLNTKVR
The experiment in a line: Inhibition of 17beta-HSD3 (unknown origin) expressed in human LNCAP cells assessed as reduction in [14C]-testosterone formation from [14C]-4-androstene-3,17-dione at 0.1 uM measured after 1 hr relative to control. It is filed as cell-based. An outline of the steps: (§1)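 LNCaP cells stably transfected with 17β-HSD3 were plated at 10,000 per well in hygromycin-free medium and grown 2 days. They were then given 15 nM [14C]-4-androstenedione plus inhibitor at 0.1, 0.5 or 1.0 µM (0.05% DMSO final) for 1 h. Steroids were ether-extracted, separated by TLC and quantified by radioimaging. Results are % inhibition of conversion to T.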

In series [2] the target is T1, 17-beta-hydroxysteroid dehydrogenase type 3 (Homo sapiens). Briefly: Inhibition of 17beta-HSD3 (unknown origin) expressed in human LNCAP cells assessed as reduction in [14C]-testosterone formation from [14C]-4-androstene-3,17-dione at 0.5 uM measured after 1 hr relative to control. The format is cell-based. An outline of the steps:
as §1

Series [3] shares this target. The experiment in a line: Inhibition of 17beta-HSD3 (unknown origin) expressed in human LNCAP cells assessed as reduction in [14C]-testosterone formation from [14C]-4-androstene-3,17-dione at 1 uM measured after 1 hr relative to control. The format is cell-based. An outline of the steps: as §1
Series [4] addresses T2, 17-beta-hydroxysteroid dehydrogenase type 3 (Homo sapiens, UniProt P37058).
T2 sequence (P37058 whole entry): T1 sequence (whole entry)
Briefly: Inhibition of 17beta-HSD3 (unknown origin) expressed in human LNCAP cells assessed as reduction in [14C]-testosterone formation from [14C]-4-androstene-3,17-dione measured after 1 hr. The format is cell-based. An outline of the steps: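 Transfected LNCaP[17β-HSD3] cells were incubated 1 h with 15 nM [14C]-4-androstenedione and inhibitor at seven concentrations (0.001–5.0 µM; 0.05% DMSO). [14C]-T formation was measured by TLC and radioimaging. IC50 was obtained by curve fitting, averaging two independent experiments in triplicate.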

Series [5] deals with LAPC4. The experiment in a line: Androgenic activity in human LAPC4 cells expressing androgen receptor assessed as effect on cell proliferation at 0.1 uM supplemented with fresh medium containing compounds every 3 days for 7 days by MTS assay (reference value: 100%). It is filed as ADME, cell-based. The conditions noted are these: lapc4, 168 h. An outline of the steps:
(§2)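 Androgen-dependent LAPC-4 cells were seeded at 5,000 per well in IMDM with 5% dextran-coated charcoal-treated FBS and pre-incubated 24 h at 37 °C, 5% CO2. Compounds were added from DMSO stock at 0.1, 0.5 and 1.0 µM, with 0.05% DMSO in controls. Incubation lasted 7 days, with a medium change at day 3. Growth was read by MTS (4 h, 490 nm) as % of untreated control (100%), in triplicate.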

Series [6] relates to LAPC4. The experiment in a line: Androgenic activity in human LAPC4 cells expressing androgen receptor assessed as effect on cell proliferation at 0.5 uM supplemented with fresh medium containing compounds every 3 days for 7 days by MTS assay (reference value: 100%). The format is ADME, cell-based. The conditions noted are these: lapc4, 168 h. An outline of the steps:
as §2
(Tetrazolium dyes change colour on reduction, which living cells bring about.)

Series [7] has as its system LAPC4. Briefly: Androgenic activity in human LAPC4 cells expressing androgen receptor assessed as effect on cell proliferation at 1 uM supplemented with fresh medium containing compounds every 3 days for 7 days by MTS assay (reference value: 100%). The format is ADME, cell-based. The conditions noted are these: lapc4, 168 h. The method, boiled down: as §2
The nature of series [8]: Stability of the compound in human liver S9 fraction at 10 uM measured after 1 hr by NADPH by HPLC-MS analysis. It is filed as ADME, subcellular. The conditions noted are these: s9, 1 h. An outline of the steps:
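Substrate (10 µM) was incubated 1 h at 37 °C with 40 µg human liver S9 fraction in 50 mM Tris with 10 mM MgCl2, with or without 10 mM NADPH. The reaction was stopped with MeOH. Remaining parent was measured by HPLC-MS (UV 190 nm) as the AUC ratio with/without NADPH ×100. Values are the mean ± SD of four independent experiments.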

Series [9] deals with LAPC4. Briefly: Antiproliferative activity against human LAPC4 cells expressing androgen receptor assessed as inhibition of cell proliferation supplemented with fresh medium containing compounds every 3 days for 7 days by MTS assay. It is filed as functional, cell-based. An outline of the steps: as §2

In general, inhibition refers to the drop in the measured response relative to a control, in per cent. In the case of `CC1CN(S(=O)(=O)c2ccccc2C(F)(F)F)C(C)CN1CC(O)c1ccc2c(c1)CC[C@@H]1[C@@H]2CC[C@]2(C)C(=O)CC[C@@H]12` (single isomer, unassigned; diastereomer A) [listing 1 of 2 here], the figures for the inhibition in series [1], in [2] and in [3] were 50%, 95% and 98%, respectively.

Broadly, the IC50 is the concentration at which inhibition is half-maximal. With `CC(=O)[C@H]1CC[C@H]2[C@@H]3CC[C@H]4C[C@@](O)(CN5CC(C)N(S(=O)(=O)c6ccccc6C(F)(F)F)CC5C)CC[C@]4(C)[C@H]3CC[C@]12C` (some centres undefined), the values for the inhibition in [1], in [2] and in [3] were 10%, 30% and 42%, respectively. In addition, in series [4], the IC50 was 2600 nM. The Activity in series [5] was determined as 45.9%; in series [6], 26.4%; in [7] it was 27.1%. Moreover, the Stability entry in series [8] is listed as “Stable”.

With `CC1CN(S(=O)(=O)c2ccccc2C(F)(F)F)C(C)CN1C[C@@]1(O)CC[C@@]2(C)[C@@H](CC[C@@H]3[C@@H]2CC[C@]2(C)C(=O)[C@H](F)C[C@@H]32)C1` (some centres undefined), the results for the inhibition in [1], in series [2] and in [3] were 22%, 75% and 90%, respectively. Also, in series [4], the IC50 was found to be 200 nM. Further, the Activity in series [5] was determined as 147.7%; in series [6], 134.2%; in series [7], 126.6%. Moreover, in series [8], the Stability entry was “Stable”.

As for `CC1CN(S(=O)(=O)c2ccccc2C(F)(F)F)C(C)CN1C[C@@]1(O)CC[C@@]2(C)[C@@H](CC[C@@H]3[C@@H]2CC[C@]2(C)[C@@H](O)CC[C@@H]32)C1` (some centres undefined), the inhibition in series [1] worked out at 38%; in [2] it was 78%; in series [3], 94%. In [4], the IC50 is 190 nM. Moreover, the Activity came out at 116.4% in series [5], 88.1% in series [6] and 31.3% in series [7].

`CC1CN(S(=O)(=O)c2ccccc2C(F)(F)F)C(C)CN1C[C@@]1(O)CC[C@@]2(C)[C@@H](CC[C@@H]3[C@@H]2CC[C@]2(C)[C@@H](O)[C@H](F)C[C@@H]32)C1` (some centres undefined): the inhibition in series [1] amounted to 12%; in series [2], 58%; in series [3] it was 70%. Also, the Activity in series [5] was 153.6%; in [6], 149.7%; in series [7], 142.4%.

In the case of `CC1CN(S(=O)(=O)c2ccccc2C(F)(F)F)C(C)CN1C[C@@]1(O)CC[C@H]2[C@@H](CC[C@@H]3[C@@H]2CC[C@]2(C)C(=O)CC[C@@H]32)C1` (some centres undefined), the inhibition is 20% in [1], 82% in series [2] and 94% in series [3]. In series [4], the IC50 came out at 220 nM. Also, the Activity was 92.8% in series [5], 66.3% in series [6] and 63.1% in [7]. The Stability entry in series [8] is recorded as “Unstable”.

Consider `C#C[C@]1(O)CC[C@H]2[C@@H]3CC[C@H]4C[C@@](O)(CN5CC(C)N(S(=O)(=O)c6ccccc6C(F)(F)F)CC5C)CC[C@]4(C)[C@H]3CC[C@@]21C` (some centres undefined), for which the inhibition in series [1] came to 5%; in series [2], 30%; in series [3], 40%. Also, the Activity in series [5] is listed as 130.9%; in series [6], 95.8%; in series [7] it was 81.2%.

`CC1CN(S(=O)(=O)c2ccccc2C(F)(F)F)C(C)CN1C[C@@]1(O)CC[C@@]2(C)[C@@H](CC[C@@H]3[C@@H]2CC[C@]2(C)C(=O)[C@H](O)C[C@@H]32)C1` (some centres undefined): the inhibition in series [1] turned out to be 0%; in [2], 60%; in [3] it was 80%. Further, the Activity was determined as 114% in [5], 83.1% in [6] and 69.3% in series [7].

As for `CC1CN(S(=O)(=O)c2ccccc2C(F)(F)F)C(C)CN1C[C@@]1(O)CC[C@@]2(C)[C@@H](CC[C@@H]3[C@@H]2CC[C@@]2(C)[C@H]3CC[C@@]23CO3)C1` (some centres undefined), the figures for the inhibition in series [1], in series [2] and in series [3] were 5%, 10% and 20%, respectively. In addition, the results for the Activity in series [5], in [6] and in [7] were 92.6%, 61.2% and 49.3%, respectively.

`CO[C@H]1CC[C@H]2[C@@H]3CC[C@H]4C[C@@](O)(CN5CC(C)N(S(=O)(=O)c6ccccc6C(F)(F)F)CC5C)CC[C@]4(C)[C@H]3CC[C@]12C` (some centres undefined): the inhibition turned out to be 10% in series [1], 18% in series [2] and 30% in series [3].

As for `CC1CN(S(=O)(=O)c2ccccc2C(F)(F)F)C(C)CN1CC(O)c1ccc2c(c1)CC[C@@H]1[C@@H]2CC[C@]2(C)C(=O)CC[C@@H]12` (single isomer, unassigned; diastereomer B), the inhibition is 84% in [1], 98% in [2], 100% in series [3] and “Dose-dependent effect” in series [9].

For `CC1CN(S(=O)(=O)c2ccccc2C(F)(F)F)C(C)CN1CC(O)c1ccc2c(c1)CC[C@@H]1[C@@H]2CC[C@]2(C)C(=O)CC[C@@H]12` (single isomer, unassigned; diastereomer A) [listing 2 of 2 here], the IC50 in [4] is 140 nM. Further, the Activity worked out at 115% in series [5], 94.9% in series [6] and 81.9% in series [7].

For the compound `CC1CN(S(=O)(=O)c2ccccc2C(F)(F)F)C(C)CN1CC(F)c1ccc2c(c1)CC[C@@H]1[C@@H]2CC[C@]2(C)C(=O)CC[C@@H]12` (mixture of isomers), the inhibition in [1] was found to be 30%; in series [2], 80%; in series [3], 90%. Also, in [4], the IC50 is 250 nM.

Regarding `CC1CN(S(=O)(=O)c2ccccc2C(F)(F)F)C(C)CN1C[C@@]1(O)CC[C@@]2(C)[C@@H](CC[C@@H]3[C@@H]2CC[C@]2(C)[C@@H](O)[C@H](O)C[C@@H]32)C1` (some centres undefined), the values for the inhibition in series [1], in [2] and in series [3] were 20%, 48% and 55%, respectively. The results for the Activity in series [5], in [6] and in series [7] were 90.8%, 54.1% and 43.8%, respectively.

These data come from ChEMBL document CHEMBL4406803, “A- and D-Ring Structural Modifications of an Androsterone Derivative Inhibiting 17β-Hydroxysteroid Dehydrogenase Type 3: Chemical Synthesis and Structure-Activity Relationships” (J Med Chem, 2019).
